Measured values: article PMC5558615 (ChemMedChem, 2015)
Positions count from the first letter of the chain named.

Legend:
saposin B = experiment: crystal structure
saposin B (sapB) [1] = molecular target: T1, saposin B (sapB) (Homo sapiens, UniProt P07602); experiment: ITC, two sets of independent sites fit; format: binding
T1 sequence (P07602 195-273): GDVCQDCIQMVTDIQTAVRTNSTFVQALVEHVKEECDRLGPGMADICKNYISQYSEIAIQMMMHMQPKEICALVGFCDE
Method in brief: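 Ligand-into-buffer control titrations were used in the analysis. Integrated heats were plotted against the ligand/sapB dimer molar ratio and fitted to two independent site sets. Strong-site parameters were reported; for the weak set, only n2·K2·ΔH2.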

saposin B (sapB) [2] = molecular target: T2, saposin B (sapB) (Homo sapiens, UniProt P07602, E263A); experiment: ITC, two sets of independent sites fit; format: binding
T2 sequence (P07602 195-273 E263A): T1 sequence (P07602 195-273) with E69A

Row | stoichiometry N (saposin B) | Kd (saposin B (sapB) [1]) | Kd (saposin B (sapB) [2]) | Molecule
1 | 2 | – | – | saposin B (natural protein)
2 | – | 31.8 µM | 23.1 µM | CCN(CC)CCC[C@@H](C)Nc1ccnc2cc(Cl)ccc12 [chloroquine]
